This is a sample that favours compounds with a hit; in the whole collection about 1.9% have one here.
LMPTP inh – LMPTP (human) inhibition | inhibition, % at 20 µM | recombinant LMPTP-A, OMFP fluorogenic substrate, fluorescence intensity | P24666 | 360,000 tested, 0.22% active;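 active = compounds that cut the enzyme signal by at least half of the control window in the single-dose screen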
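Assay system: LMPTP-A, protein tyrosine phosphatase of low molecular weight / Medium: pH 6.0 Bis-Tris buffer with DTT and Triton X-100 / Schedule: 50 min enzyme reaction at room temperature, protected from light / Measured by: endpoint fluorescence intensity from OMFP dephosphorylation / Read-out basis: % inhibition relative to no-enzyme and uninhibited control wells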
UBC9 SUMO inh – blocks human SUMOylation mediated by UBC9; P63279; HTRF SUMOylation assay, SAE1/SAE2 + UBC9, in vitro; inhibition, % at 35 µM; 290,000 tested, 0.36% active; AID 2006; in the data active = inhibition above about 50%, passing the limit was not always enough
DNMT1 inh – inhibitors of human DNMT1. P26358. DNMT1 molecular beacon, Hinp1I cleavage, fluorescence. AID 588458. inhibition (reported as % activation of signal), % at 10 µM. 360,000 tested, 0.83% active; in the data active = inhibition above about 50%
Target sequence (P26358 504-1616 limits assumed): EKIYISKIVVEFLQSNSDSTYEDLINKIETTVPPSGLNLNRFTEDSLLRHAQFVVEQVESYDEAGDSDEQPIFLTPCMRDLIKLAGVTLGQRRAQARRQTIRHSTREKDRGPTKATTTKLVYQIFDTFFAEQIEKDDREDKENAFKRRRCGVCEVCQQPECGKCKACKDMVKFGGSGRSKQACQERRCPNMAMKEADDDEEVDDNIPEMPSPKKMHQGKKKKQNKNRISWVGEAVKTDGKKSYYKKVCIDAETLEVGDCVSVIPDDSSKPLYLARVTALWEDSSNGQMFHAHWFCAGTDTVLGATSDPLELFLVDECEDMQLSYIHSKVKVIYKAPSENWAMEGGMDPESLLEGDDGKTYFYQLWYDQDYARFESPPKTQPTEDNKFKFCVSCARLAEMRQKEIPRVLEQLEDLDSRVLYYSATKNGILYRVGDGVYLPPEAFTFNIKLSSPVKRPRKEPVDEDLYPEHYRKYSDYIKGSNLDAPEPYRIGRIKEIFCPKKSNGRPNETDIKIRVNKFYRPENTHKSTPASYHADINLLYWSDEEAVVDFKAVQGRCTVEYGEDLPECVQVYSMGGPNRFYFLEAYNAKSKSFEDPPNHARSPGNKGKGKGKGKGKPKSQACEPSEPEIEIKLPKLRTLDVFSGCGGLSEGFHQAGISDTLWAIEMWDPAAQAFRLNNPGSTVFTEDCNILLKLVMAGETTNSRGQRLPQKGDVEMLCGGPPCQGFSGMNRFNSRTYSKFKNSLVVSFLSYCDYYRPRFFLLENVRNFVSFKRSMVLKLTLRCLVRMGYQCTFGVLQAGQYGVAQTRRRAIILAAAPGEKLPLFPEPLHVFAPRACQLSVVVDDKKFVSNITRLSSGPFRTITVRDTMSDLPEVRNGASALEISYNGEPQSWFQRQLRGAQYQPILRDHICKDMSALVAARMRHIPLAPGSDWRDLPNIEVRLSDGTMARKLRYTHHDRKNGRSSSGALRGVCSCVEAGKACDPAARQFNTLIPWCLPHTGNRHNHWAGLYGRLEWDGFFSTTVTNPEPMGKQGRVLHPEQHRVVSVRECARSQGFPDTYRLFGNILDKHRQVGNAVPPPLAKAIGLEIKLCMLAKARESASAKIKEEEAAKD
SUMO1 PPI mod – modulators of human SUMO1-mediated protein-protein interactions; P63165; AID 602429; SUMO1 binding to a labelled peptide, TR-FRET, 1 h; 360,000 tested, 0.33% active; inhibition, % at 20 µM; in the data active = inhibition above about 37%
Scp1 inh – blocks human Scp-1 phosphatase activity. Recombinant Scp1, phosphopeptide, malachite green phosphate absorbance. inhibition, % at 20 µM. 340,000 tested, 0.88% active;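 active = inhibition above about 50% at 20 µM, limit read from the data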
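Test system: SCP-1 phosphatase catalytic domain, residues 76-261; measured by: colorimetric phosphate reagent with accelerator and stabiliser, absorbance at 630 nm; timing: enzyme reaction 45 min at room temperature, colour 5 min, stabilisation 30 min; also added: Phosphorylated 17-residue peptide substrate; compound dosing: one concentration, 20 µM, with 1.0% DMSO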
STEP inh – STEP (human) phosphatase inhibition | 360,000 tested, 0.25% active | inhibition, % at 20 µM | AID 588621 | P54829 | recombinant STEP, OMFP fluorogenic substrate, fluorescence;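 active = inhibition at 20 µM, scaled per plate between control wells, above about 37%, limit read from the data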
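Also added – OMFP at 25 µM · Test system – STEP tyrosine phosphatase · Technique – FITC-channel fluorescence of OMFP product · Schedule – 20 min at room temperature, dark · Evaluation – control-normalized % inhibition with plate pattern correction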
DNMT1 interf DR – shows spectral interference in the DNMT1 beacon assay. shares compounds with DNMT1 inh. molecular beacon fluorescence, spectral interference counter-screen. IC50, µM. 200 tested, under 10 active
DNMT1 inh conf – confirmation of human DNMT1 inhibitors. shares compounds with DNMT1 inh. DNMT1 molecular beacon HinP1I cleavage, fluorescence. inhibition, % at 10 µM. 2,300 tested, 8% active. AID 602385;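 active = average inhibition of at least 30% in the single-concentration confirmation test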
Beacon interf – counter-screen for DNMT1 inhibitors: spectral interference | shares compounds with DNMT1 inh | DNMT1 molecular beacon spectral interference counterscreen, fluorescence 485/520 | activation (fluorescence interference), % at 10 µM | 2,300 tested, 1% active;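 active = activation of at least 30% at 10 µM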;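 note: DNMT1 catalytic domain with a HinP1I cleavage step and a FAM/dabcyl DNA beacon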
STEP conf – STEP (human) phosphatase inhibition, single concentration confirmation. 520 tested, 32% active. shares compounds with STEP inh. inhibition, % at 20 µM. recombinant STEP, OMFP fluorogenic substrate, fluorescence
Hits are given with their value; . = inactive; / = no result given. Unless noted, the rule behind the calls is not given here.

SMILES	LMPTP inh	UBC9 SUMO inh	DNMT1 inh	SUMO1 PPI mod	Scp1 inh	STEP inh	DNMT1 inh conf	Beacon interf	others
CCOC(=O)C(O)(c1ccc(N=c2ccccn2C)cc1)C(F)(F)F (stereo not given)	.	.	.	.	.	.	/	/
CC(=O)N1CCC(N2CCCC(C(=O)c3cccc(Cl)c3)C2)CC1 (stereo not given)	.	.	.	.	.	.	/	/
O=C(Cn1nc(-c2ccccc2)ccc1=O)N1CCC2(CC1)OCCO2	.	.	.	.	.	.	/	/
CN(C)c1ccc(C2C3C=CC(C3)C2(C#N)C(=O)O)c(Br)c1 (stereo not given)	.	.	.	.	.	.	/	/
Cc1cc(/C=C2\C(=O)NC(=O)N(Cc3ccco3)C2=O)c(C)n1-c1ccc(C(=O)O)cc1	.	.	86.3	.	61.0	.	.	.
Cc1ccc(/C=C2\C(=O)NC(=S)N(c3cccc(F)c3)C2=O)o1	.	.	72.1	.	.	.	.	.
CCN(CCO)c1ccc(N=Cc2c(O)n(C)c(=S)[nH]c2=O)cc1	.	.	.	.	.	.	/	/
C=C1C(=O)OC2CC(C)C3C=CC(=O)C3(C)C(O)C12 (stereo not given)	.	/	.	.	.	.	/	/
CCCCCCC(C)(C)c1ccc([C@@H]2C[C@H](O)CC[C@H]2CCCO)c(O)c1	.	/	.	.	.	.	/	/
COCCOC(=O)c1c(N)n(Cc2ccco2)c2nc3ccccc3nc12	.	.	66.3	49.5	.	.	.	.
CCOC(C(=O)OCCC[N+](C)(CC)CC)(c1ccccc1)c1ccccc1	.	.	.	.	.	.	/	/
COc1cc(CN2CCN(c3cc(C)ccc3C)CC2)ccc1O	.	.	.	.	.	.	/	/
COc1cc(CN2CCNCC2)cc(OC)c1OC	.	.	.	.	.	.	/	/
O=C(CCc1nc(-c2ccccc2F)no1)N1CCC2(CC1)OCCO2	.	.	57.9	.	.	.	.	.
C[C@]12CC[C@@H](O)CC1=CCC1C2CC[C@@]2(C)C1CC[C@@H]2N (stereo not given in full)	.	/	81.3	.	.	.	.	.
CN(C)c1ccc2c(c1)N=C(c1ccco1)OP2(=S)N1CCOCC1 (stereo not given)	.	.	.	.	.	36.5	/	/	STEP conf=.
O=C1NC(=S)N(C2CC2)C(=O)/C1=C/c1ccc2c(c1)CCN2CCCCl	.	.	87.5	.	.	.	.	.
COc1ccc(N2C(=O)/C(=C/c3cc(C)n(-c4ccc(C)cn4)c3C)C(=O)NC2=S)c(OC)c1	.	.	.	.	.	.	/	/
COC(=O)C1=C(c2ccc(S(C)(=O)=O)cc2)C[C@@H]2CC[C@H]1N2C(=O)N1CCOCC1	.	/	67.3	.	.	.	.	.
O=C1CC(N2CCC(n3c(=O)[nH]c4ccccc43)CC2)C(=O)N1c1ccc(F)cc1 (stereo not given)	.	.	61.0	.	.	.	.	.
COC(=O)C1=C(c2cccc(OCc3ccccc3)c2)C[C@@H]2CC[C@H]1N2C(=O)NCc1ccc([N+](=O)[O-])cc1	.	/	.	.	.	.	/	/
COc1ccc(Cn2c(N)c(C(=O)NCc3ccco3)c3nc4ccccc4nc32)cc1OC	.	99.9	86.7	36.5	.	.	.	.
COc1ccc(O)c(CN2CCCC(C(=O)c3ccccc3SC)C2)c1 (stereo not given)	.	.	.	.	.	.	/	/
Nc1c(C(=O)OCC2CCCO2)c2nc3ccccc3nc2n1Cc1cccs1 (stereo not given)	.	.	73.4	.	.	.	.	.
O=P(O)(O)C12CC3CC(CC(C3)C1)C2	.	.	.	.	.	.	/	/
SMILES	LMPTP inh	UBC9 SUMO inh	DNMT1 inh	SUMO1 PPI mod	Scp1 inh	STEP inh	DNMT1 inh conf	Beacon interf	others
Cc1cc(/C=C2\C(=O)NC(=O)N(c3ccc(Cl)cc3)C2=O)c(C)n1-c1sc2c(c1C#N)CCCC2	.	.	78.8	48.8	.	.	32.2	.	DNMT1 interf DR=.
C=CCn1c(O)c(/C=N/N2CCCCC2c2cccnc2)c(=O)[nH]c1=S (stereo not given)	.	.	.	.	.	42.3	/	/	STEP conf=.
Cc1cc(/C=C2\C(=O)NC(=O)N(Cc3ccco3)C2=O)c(C)n1-c1ccc(O)cc1	.	61.6	72.5	.	.	.	.	.
O=C1NC(=O)N(c2ccccc2)C(=O)/C1=C/C=C/c1ccco1	.	.	64.7	.	.	.	.	.
COc1ccc(N2C(=O)/C(=C/c3ccc(C)o3)C(=O)NC2=S)cc1	.	.	87.0	.	.	.	.	.
CC(C)(C)N1C(=O)NC(=O)/C(=C\c2ccc3c(c2)CCN3CCCCl)C1=O	.	.	.	.	.	.	/	/
COC(=O)c1c(N)n(Cc2ccc(OC)cc2)c2nc3ccccc3nc12	.	.	69.7	.	.	.	.	.
O=C(O)Cn1cc(/C=C2\C(=O)NC(=O)N(c3ccc(Cl)cc3)C2=O)c2ccccc21	.	.	67.5	.	.	.	.	.
CCN1C(=O)/C(=C/c2ccc3c(c2)CCN3CCCCl)C(=O)NC1=S	.	.	101.6	.	.	.	.	.
COCCCNC(=O)c1c(N)n(Cc2ccco2)c2nc3ccccc3nc12	.	.	.	.	.	.	/	/
COc1ccc(-n2nc(C(=O)NCC(=O)N3CCC4(CC3)OCCO4)c3ccccc3c2=O)cc1OC	.	.	.	.	.	.	/	/
CC(=O)N(C1=NCCCS1)c1ccccc1Cl	.	.	.	.	.	.	/	/
CC12CN3C(O)C(C)(C1)CC(C)(C2)C3O (stereo not given)	.	.	.	.	.	.	/	/
CCc1ccc(N2C(=O)NC(=O)/C(=C\c3cc(C)n(-c4cc(C(=O)O)cc(C(=O)O)c4)c3C)C2=O)cc1	.	.	72.6	.	.	.	.	.
Cn1cc(NC(=O)CCl)cn1	.	.	.	.	.	.	/	/

Assay outcomes deposited in PubChem BioAssay by Sanford-Burnham Center for Chemical Genomics.
